Experimental data: ChEMBL document CHEMBL4011636, “Utilization of an Active Site Mutant Receptor for the Identification of Potent and Selective Atypical 5-HT2C Receptor Agonists” (J Med Chem, 2017)

Tests used:
[1] = target: T1, 5-hydroxytryptamine receptor 2C (Homo sapiens) (UniProt P28335); test: Intrinsic activity at recombinant human 5-HT2C receptor expressed in HEK293E cells assessed as induction of intracellular Ca2+ levels after 90 secs by Fluo-4-dye based FLIPR assay relative to serotonin; assay type: functional, cell-based; details: HEK293
T1 sequence (whole entry): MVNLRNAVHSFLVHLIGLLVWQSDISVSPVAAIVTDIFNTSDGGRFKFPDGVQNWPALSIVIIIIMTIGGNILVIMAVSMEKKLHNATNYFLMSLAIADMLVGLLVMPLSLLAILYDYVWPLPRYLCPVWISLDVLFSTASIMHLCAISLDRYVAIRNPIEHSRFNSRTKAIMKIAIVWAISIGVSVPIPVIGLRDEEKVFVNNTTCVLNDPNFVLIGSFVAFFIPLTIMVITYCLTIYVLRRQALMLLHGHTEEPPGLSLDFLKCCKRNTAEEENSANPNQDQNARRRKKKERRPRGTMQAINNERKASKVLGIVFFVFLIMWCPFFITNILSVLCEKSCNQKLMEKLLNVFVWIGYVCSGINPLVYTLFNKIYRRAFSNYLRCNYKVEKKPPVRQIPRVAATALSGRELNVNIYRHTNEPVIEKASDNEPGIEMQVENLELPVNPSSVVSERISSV
Summary of the method: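 FLIPR Fluo-4 Ca2+ assay in HEK293E cells stably expressing the human receptor (VNV isoform for 5-HT2C), eleven-point concentration series, 90 s read. Response normalized to 3 μM serotonin on the same plate (defined as IA = 1). Intrinsic activity taken from a four-parameter logistic fit.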

[2] = target: 5-hydroxytryptamine receptor 2A (Homo sapiens, UniProt P28223); test: Agonist activity at recombinant human 5-HT2A receptor expressed in HEK293E cells assessed as induction of intracellular Ca2+ levels after 90 secs by Fluo-4-dye based FLIPR assay; assay type: cell-based, HEK293
Summary of the method: (§1)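 HEK293E cells stably expressing human receptor (VNV isoform for 5-HT2C; ~400−795 fmol/mg protein), grown in DMEM with 10% dialyzed FBS and G418. Cells plated at 20 000/well in serum-free DMEM overnight at 37 °C, then loaded 1 h at room temperature with 5 μM Fluo-4 in HBSS/25 mM HEPES. Eleven compound concentrations added on FLIPR, Ca2+ signal read for 90 s. EC50 from a four-parameter logistic fit, at least triplicate.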

[3] = target: T2, 5-hydroxytryptamine receptor 2C (Homo sapiens, UniProt P28335); test: Agonist activity at recombinant human 5-HT2C receptor expressed in HEK293E cells assessed as induction of intracellular Ca2+ levels after 90 secs by Fluo-4-dye based FLIPR assay; assay type: functional, cell-based, HEK293; summary of the method: as §1
T2 sequence (P28335 whole entry): T1 sequence (whole entry)

[4] = target: 5-hydroxytryptamine receptor 2B (Homo sapiens, UniProt P41595); test: Agonist activity at recombinant human 5-HT2B receptor expressed in HEK293E cells assessed as induction of intracellular Ca2+ levels after 90 secs by Fluo-4-dye based FLIPR assay; assay type: cell-based, HEK293; summary of the method: as §1
[5] = Metabolic stability in human liver microsomes assessed as parent compound remaining at […] after 10 mins; assay type: ADME, microsome; details: read-out: Stability

Sequence of 5-hydroxytryptamine receptor 2A (P28223 whole entry, canonical isoform): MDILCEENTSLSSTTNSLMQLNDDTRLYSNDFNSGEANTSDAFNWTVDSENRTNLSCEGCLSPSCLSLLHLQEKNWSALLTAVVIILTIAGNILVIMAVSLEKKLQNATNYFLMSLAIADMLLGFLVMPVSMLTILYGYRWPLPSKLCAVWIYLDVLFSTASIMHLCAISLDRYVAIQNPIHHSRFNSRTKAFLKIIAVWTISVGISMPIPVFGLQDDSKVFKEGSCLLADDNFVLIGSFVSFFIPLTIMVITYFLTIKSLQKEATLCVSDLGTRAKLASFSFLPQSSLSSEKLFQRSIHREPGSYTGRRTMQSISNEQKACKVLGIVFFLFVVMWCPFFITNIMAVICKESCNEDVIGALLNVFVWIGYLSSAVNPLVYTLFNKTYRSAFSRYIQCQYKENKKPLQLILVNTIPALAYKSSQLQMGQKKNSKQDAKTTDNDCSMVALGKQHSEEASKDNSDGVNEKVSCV
Sequence of 5-hydroxytryptamine receptor 2B (P41595 whole entry): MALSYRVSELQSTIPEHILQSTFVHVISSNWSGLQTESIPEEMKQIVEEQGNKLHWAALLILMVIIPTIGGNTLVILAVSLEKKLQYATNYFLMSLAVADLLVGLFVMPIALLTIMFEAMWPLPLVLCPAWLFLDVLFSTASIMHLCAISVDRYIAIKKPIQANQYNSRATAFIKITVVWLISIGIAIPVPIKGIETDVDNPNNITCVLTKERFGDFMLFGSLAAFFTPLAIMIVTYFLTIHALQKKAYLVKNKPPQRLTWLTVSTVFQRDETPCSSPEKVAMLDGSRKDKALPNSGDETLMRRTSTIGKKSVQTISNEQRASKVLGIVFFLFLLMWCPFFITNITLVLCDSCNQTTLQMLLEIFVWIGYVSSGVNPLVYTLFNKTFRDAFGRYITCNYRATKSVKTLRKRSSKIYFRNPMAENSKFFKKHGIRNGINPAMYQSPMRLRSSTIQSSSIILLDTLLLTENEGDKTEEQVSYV

Row | SMILES | Intrinsic activity [1] | EC50 [2] [µM] | EC50 [3] [µM] | EC50 [4] [µM] | remaining at 10 min [5] [%]
1 | CCn1nc(-c2nccc3ccccc23)cc1-c1cccnn1 | 0.8 | > 10 | 0.291 to 0.518 | > 10 | –
2 | O=C(c1csc(-c2cccc(Cl)c2Cl)n1)N1CCCCC1 | 0.3 | > 10 | 3.1 to 3.7 | > 10 | –
3 | O=C(c1csc(-c2ccc(Cl)cc2Cl)n1)N1CCOCC1 | – | > 10 | > 10 | > 10 | –
4 | O=C(c1cnc(-c2cccc(Cl)c2Cl)s1)N1CCOCC1 | – | > 10 | > 10 | > 10 | –
5 | O=C(c1csc(-c2ccccc2Cl)n1)N1CCOCC1 | 0.1 | > 10 | 4.6 | > 10 | –
6 | CCn1nc(-c2cccc3ccccc23)cc1-c1ccnn1C | 0.3 | > 10 | 3.46 to 5 | > 10 | –
7 | O=C(c1nc(-c2cccc(Cl)c2Cl)cs1)N1CCOCC1 | 0.8 | > 10 | 0.018 to 0.038 | > 10 | –
8 | Cc1nc(-c2cccc3ccccc23)sc1C(=O)N1CCNCC1 | 0.4 | > 10 | 1.04 | > 10 | –
9 | Cc1nc(-c2cccc3ccccc23)sc1C(N)=O | – | > 10 | > 10 | > 10 | –
10 | CCn1nc(-c2cccc3ncccc23)cc1-c1cccnn1 | 0.3 | > 10 | 4.53 to 4.73 | > 10 | –
11 | CCn1nc(-c2cncc3ccccc23)cc1-c1cccnn1 | 0.7 | > 10 | 0.53 | > 10 | –
12 | O=C(c1csc(-c2cccc(Cl)c2Cl)n1)N1CCC(O)CC1 | 0.7 | > 10 | 0.679 to 0.84 | > 10 | –
13 | Cc1nc(-c2cccc(Cl)c2Cl)sc1C(=O)N1CCOCC1 | – | > 10 | > 10 | > 10 | –
14 | O=C(c1csc(-c2cccnc2)n1)N1CCOCC1 | – | > 10 | > 10 | > 10 | –
15 | CCn1nc(-c2ccnc3ccccc23)cc1-c1cccnn1 | 0.6 | > 10 | 0.315 to 0.396 | > 10 | –
16 | O=C(c1csc(-c2cccc(Cl)c2F)n1)N1CCOCC1 | 0.3 | > 10 | 1.27 to 2.4 | > 10 | –
17 | CCn1nc(-c2cccc3ccccc23)cc1-c1cncn1C | 0.2 | > 10 | 3.85 to 4.39 | > 10 | –
18 | Cc1cc(-c2cccc3ccccc23)oc1C(=O)N1CCC(CO)CC1 | 0.7 | > 10 | 1.03 to 2 | > 10 | –
19 | COCCNC(=O)c1sc(-c2cccc3ccccc23)nc1C | – | > 10 | > 10 | > 10 | –
20 | Cn1cc(-c2cccc3ccccc23)nc1C(=O)N1CCC(CO)CC1 | 0.7 | > 10 | 1.8 to 3.53 | > 10 | –
21 | CCn1nc(-c2cccc3ccccc23)cc1-c1ncnn1C | 0.7 | > 10 | 0.19 to 0.616 | > 10 | 4
22 | Cc1nc(-c2cccc3ccccc23)sc1C(=O)N(C)Cc1ccn(C)n1 | 1 | > 10 | 0.013 to 0.019 | > 10 | –
23 | O=C(c1csc(-c2cccc(Cl)c2Cl)n1)N1CC2CC1CO2 (stereo unspecified) | 0.8 | > 10 | 0.129 to 0.315 | > 10 | –
24 | Cc1nc(-c2cccc3ccccc23)sc1C(=O)N(C)C | 1 | > 10 | 0.059 to 0.072 | > 10 | –
25 | CCn1nc(-c2cccc3cnccc23)cc1-c1cccnn1 | 0.7 | > 5 | 1.6 | > 5 | –
26 | O=C(c1cnc(-c2cccc3ccccc23)s1)N1CCOCC1 | 0.6 | > 10 | 1.52 to 2.27 | > 10 | –
27 | Cc1sc(-c2cccc3ccccc23)nc1C(=O)N1CCOCC1 | 0.3 | > 10 | 2.78 | > 10 | –
28 | O=C(c1csc(-c2cccc(F)c2Cl)n1)N1CCOCC1 | – | > 10 | > 10 | > 10 | –

More lines, now with the values ahead:

Row | Intrinsic activity [1] | EC50 [2] [µM] | EC50 [3] [µM] | EC50 [4] [µM] | remaining at 10 min [5] [%] | SMILES
29 | 0.5 | > 10 | 0.32 to 0.733 | > 10 | – | O=C(c1csc(-c2cccc(Cl)c2Cl)n1)N1CCCOCC1
30 | 0.4 | > 10 | 1.87 | > 10 | – | Cc1nc(-c2cccc3ccccc23)n(C)c1C(=O)N1CCC(CO)CC1
31 | 0.6 | > 10 | 0.729 to 1.62 | > 10 | – | O=C(c1nc(-c2cccc3ccccc23)cs1)N1CCOCC1
32 | 0.4 | > 5 | 1.7 to 1.9 | > 5 | – | CCn1nc(-c2cccc3ccccc23)cc1-c1ncccn1
33 | 0.6 | > 10 | 1.52 | > 10 | – | Cc1sc(-c2cccc(Cl)c2Cl)nc1C(=O)N1CCOCC1
34 | 0.6 | > 10 | 0.766 to 1.17 | > 10 | – | O=C(c1csc(-c2cccc3ccccc23)n1)N1CCOCC1
35 | 1.1 | > 10 | 0.007 | > 5 | – | CCn1nc(-c2cccc3ccncc23)cc1-c1ccc(N)nn1
36 | 0.7 | > 10 | 0.013 to 0.043 | > 10 | 16 | CCn1nc(-c2cccc3ccncc23)cc1-c1cccnn1
37 | 0.6 | 1.8 to 2.5 | 0.45 | > 5 | 4 | CCn1nc(-c2cccc3ccccc23)cc1-c1nnnn1C
38 | 0.3 | > 10 | 4.1 to 10 | > 10 | – | O=C(c1nnn(-c2cccc3ccccc23)n1)N1CCC(CO)CC1
39 | 0.8 | > 5 | 0.576 to 0.613 | > 5 | – | CCn1nc(-c2cccc3ccccc23)cc1-c1ccccn1
40 | 0.7 | > 10 | 0.501 to 0.705 | > 10 | – | Cc1cccc(-c2nc(C(=O)N3CCOCC3)cs2)c1C
